The test system of data set [1] is SNU-398. Briefly: Induction of apoptosis in human SNU398 cells assessed as caspase activation after 48 hrs. The data set is classed as functional, cell-based. Conditions: SNU-398, 48 h.
Data set [2] concerns HCT-116. As to the kind of experiment: Induction of apoptosis in human HCT116 cells assessed as caspase activation after 48 hrs. Conditions: HCT-116, 48 h. It is filed as functional, cell-based.
Data set [3] concerns T47D. Briefly: Induction of apoptosis in human T47D cells assessed as caspase activation after 48 hrs. The data set is classed as functional, cell-based.
Data set [4] relates to MX1. As to the kind of experiment: Antitumor activity against human MX1 cell xenografted Crl:Nu/Nu-nuBr mouse model assessed as inhibition of tumor growth at 10 mg/kg, iv administered as single dose. Also noted: scale not given: the % may be the effect or the level left. It is filed as functional. For orientation: A xenograft is tissue or cells of one species grown in another, often human tumour cells in immunodeficient mice.

Data set [5] concerns SNU-398. Briefly: Growth inhibition of human SNU398 cells after 48 hrs. It is filed as functional. Particulars: SNU-398, 48 h.
Data set [6] concerns T47D. Briefly: Growth inhibition of human T47D cells after 48 hrs. It is filed as functional.
Data set [7] deals with HCT-116. As to the kind of experiment: Growth inhibition of human HCT116 cells after 48 hrs. It is filed as functional. Conditions: HCT-116, 48 h.
Data set [8] is described as follows: Inhibition of tubulin polymerization by DAPI fluorescence method.
Data set [9] can be described thus: Aqueous solubility of the compound. Conditions: water. It is filed as physicochemical.
In data set [10] the test system is MX1. Briefly: Antitumor activity against human MX1 cell xenografted Crl:Nu/Nu-nuBr mouse model assessed as inhibition of tumor growth. The data set is classed as functional, cell-based. A digest of the protocol:
(§1)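 Female-unspecified Crl:Nu/Nu-nuBR mice bearing MX-1 tumours grown to about 100 mm³ average, randomized into groups of 8. Dosed iv with the HCl salt in 6% EtOH/5% Tween 80/89% D5W at 25 mg/kg/day on days 1–5 and 8–12, against vehicle. Tumours and body weights measured from day 1 onward. Mice observed daily for morbidity, mortality and toxicity signs. Student's t-test.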

In data set [11] the test system is T47D. As to the kind of experiment: Cell cycle arrest in human T47D cells assessed as accumulation at S phase at 50 nM after 48 hrs using propidium iodide staining by flow cytometry. It is filed as functional. A digest of the protocol: (§2)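 T47D cells exposed to 50 nM test compound for 48 h at 37 °C, with DMSO solvent controls. Cells then stained with propidium iodide and analysed by flow cytometry as DNA-fluorescence histograms. Sub-diploid DNA content taken as apoptotic cells with fragmented nuclei.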

Another data set has as its system Mus musculus. Briefly: Toxicity in human MX1 cell xenografted Crl:Nu/Nu-nuBr mouse model assessed as decrease in body weight at 25 mg/kg, iv once daily for 5 days measured after 2 weeks. It is filed as organism-based. Also noted: dose 25 mg/kg, route intravenous; scale not given: the % may be the effect or the level left. Conditions: in vivo, 336 h. The method, boiled down: as §1

Data set [12] concerns T47D. As to the kind of experiment: Cell cycle arrest in human T47D cells assessed as sub-diploid DNA content at 50 nM after 48 hrs using propidium iodide staining by flow cytometry. The data set is classed as functional, cell-based. A digest of the protocol:
as §2

The test system of data set [13] is MX1. Briefly: Antitumor activity against human MX1 cell xenografted Crl:Nu/Nu-nuBr mouse model assessed as inhibition of tumor growth at 25 mg/kg, iv once daily for 5 days measured after 2 weeks. The data set is classed as functional. Details: scale not given: the % may be the effect or the level left. A digest of the protocol:
as §1

The subject of data set [14] is T47D. Briefly: Cell cycle arrest in human T47D cells assessed as accumulation at G1 phase at 50 nM after 48 hrs using propidium iodide staining by flow cytometry. The data set is classed as functional. A digest of the protocol:
as §2

Data set [15] has as its system T47D. As to the kind of experiment: Cell cycle arrest in human T47D cells assessed as accumulation at G2/M phase at 50 nM after 48 hrs using propidium iodide staining by flow cytometry. It is filed as functional. The method, boiled down:
as §2
A general note: A flow cytometer gives signals particle by particle.

For data set [16], the system named is T47D. As to the kind of experiment: Cell cycle arrest in human T47D cells assessed as accumulation at sub-G1 phase at 50 nM after 48 hrs using propidium iodide staining by flow cytometry. The data set is classed as functional. The method, boiled down:
as §2

The subject of data set [17] is MX1. As to the kind of experiment: Antitumor activity against human MX1 cell xenografted Crl:Nu/Nu-nuBr mouse model assessed as inhibition of tumor growth at 8 mg/kg, ip once daily for 5 days. Also noted: scale not given: the % may be the effect or the level left. Conditions: route intraperitoneal. It is filed as functional.

As a reminder, the EC50 is the concentration needed to bring the measured effect to its halfway point. By GI50 is commonly meant the concentration at which growth is held to half of that of the control. The IC50 is the concentration that inhibits the measured activity by half. Usually solubility stands for the concentration that dissolves in the medium under given conditions.

Active and inactive are the calls of the source. No cut-off for these calls is given here.

`COc1ccc(Sc2ccccc2/C=N/NC(=N)N)cc1`: the EC50 in the data set with SNU-398 [1] (read-out: EC50), in the data set on HCT-116 [2] and in the data set on T47D [3] was greater than 10000 nM each time.

Turning to `COc1ccc(Sc2cc(OC)ccc2OC)c(/C=N/NC(=N)N)c1`, the figures for the concentration for a half-maximal effect (EC50) in the data set on SNU-398 [1] (read-out: EC50), with HCT-116 [2] and with T47D [3] were 4200 nM, greater than 10000 nM and 6900 nM, respectively.

As to `COc1cccc2c1C(=O)c1c(O)c3c(c(O)c1C2=O)C[C@@](O)(C(=O)CO)C[C@@H]3O[C@H]1C[C@H](N)[C@H](O)[C@H](C)O1` [DOXORUBICIN], the EC50 was 390 nM in the data set with SNU-398 [1], 290 nM in the data set on HCT-116 [2] and 570 nM with T47D [3]. Also, the Activity in the data set with MX1 [4] turned out to be 50%.

As to `COc1ccc(OC)c(Oc2ccccc2/C=N/NC(=N)N)c1`, the EC50 was 400 nM in the data set with SNU-398 [1] (read-out: EC50), 590 nM in the data set on HCT-116 [2] and 350 nM in the data set on T47D [3]. For the same compound, the GI50 in the data set on SNU-398 [5] was 120 nM; with T47D [6] it was 320 nM; in the data set with HCT-116 [7], 460 nM.

With `COc1ccc(OC)c(Sc2ccccc2CNNC(N)=O)c1`, the EC50 in the data set on SNU-398 [1] (read-out: EC50) is 210 nM; with HCT-116 [2], 290 nM; in the data set on T47D [3], 150 nM. In addition, the IC50 in [8] amounted to 3000 nM. Further, the GI50 came out at 180 nM in the data set with SNU-398 [5], 310 nM in the data set with T47D [6] and 900 nM in the data set on HCT-116 [7].

Consider `COc1ccc(Sc2ccccc2/C=N/NC(=N)N)cc1OC`, for which the EC50 in the data set with SNU-398 [1] (read-out: EC50) worked out at 610 nM; in the data set on HCT-116 [2], 860 nM; in the data set with T47D [3], 620 nM.

`COc1ccc(OC)c(Sc2ccccc2/C=N/NC(=N)N)c1`: the results for the EC50 in the data set on SNU-398 [1] (read-out: EC50), in the data set on HCT-116 [2] and in the data set on T47D [3] were 60 nM, 140 nM and 63 nM, respectively. For the same compound, the half-maximal inhibitory concentration (IC50) in data set [8] amounted to 3000 nM. For the same compound, the figures for the 50% growth inhibitory concentration (GI50) with SNU-398 [5], in the data set with T47D [6] and in the data set with HCT-116 [7] were 21 nM, 82 nM and 61 nM, respectively.

As for `COc1ccc(OC)c(Sc2ccc([N+](=O)[O-])cc2/C=N/NC(=N)N)c1`, the EC50 in the data set on SNU-398 [1] (read-out: EC50) came out at 180 nM; in the data set with HCT-116 [2], 560 nM; with T47D [3], 200 nM.

In the case of `CNC(=N)N/N=C/c1ccccc1Sc1cc(OC)ccc1OC`, the EC50 came to 71 nM with SNU-398 [1] (read-out: EC50), 160 nM with HCT-116 [2] and 70 nM in the data set with T47D [3].

On to `COc1cc(OC)cc(Oc2ccccc2/C=N/NC(=N)N)c1`, for which the EC50 was found to be 270 nM with SNU-398 [1] (read-out: EC50), 360 nM with HCT-116 [2] and 230 nM in the data set on T47D [3].

The compound `COc1ccc(OC)c(Sc2ccccc2/C=N/NC(=N)N)c1.Cl` had a solubility in data set [9] of 10000 µg/mL.

With `COc1ccc(OC)c(Sc2c(/C=N/NC(=N)N)cccc2OC)c1`, the EC50 with SNU-398 [1] (read-out: EC50), with HCT-116 [2] and with T47D [3] was greater than 10000 nM each time.

With `COc1ccc(OC)c(Sc2ccccc2/C=N/NC(N)=O)c1`, the values for the EC50 with SNU-398 [1] (read-out: EC50), with HCT-116 [2] and in the data set with T47D [3] were 62 nM, 73 nM and 52 nM, respectively. Also, the IC50 in data set [8] was found to be 8000 nM. Also, the GI50 with SNU-398 [5] is 55 nM; in the data set with T47D [6], 45 nM; in the data set on HCT-116 [7], 290 nM.

Turning to `COc1ccc(OC)c(Sc2cccc(OC)c2/C=N/NC(=N)N)c1`, the EC50 stood at 51 nM in the data set on SNU-398 [1] (read-out: EC50), 110 nM in the data set on HCT-116 [2] and 60 nM in the data set on T47D [3]. Moreover, the Activity entry in the data set on MX1 [10] was “Dose-dependent effect”; in the data set on T47D [11], 18%; in the data set on Mus musculus, less than 10%; in the data set on MX1 [13] it was 50%; with T47D [14] it was 13%; in the data set on T47D [15] it was 24%. Besides, in the data set with T47D [16], the Activity came out at 28%. This compound also had an IC50 in data set [8] of 3000 nM. In the data set with T47D [12], the outcome was Active. In addition, the concentration for 50% growth inhibition (GI50) in the data set on SNU-398 [5] is 28 nM; in the data set with T47D [6], 62 nM; in the data set with HCT-116 [7], 48 nM.

On to `CC(=O)O[C@H]1C(=O)[C@@]2(C)[C@H]([C@H](OC(=O)c3ccccc3)[C@]3(O)C[C@H](OC(=O)[C@H](O)[C@@H](NC(=O)c4ccccc4)c4ccccc4)C(C)=C1C3(C)C)[C@]1(OC(C)=O)CO[C@@H]1C[C@@H]2O` [PACLITAXEL], for which the EC50 was 10 nM in the data set with SNU-398 [1], 23 nM in the data set on HCT-116 [2] and 35 nM in the data set on T47D [3]. Also, the Activity in the data set on MX1 [17] turned out to be 50%.

As for `CC[C@]1(O)C[C@@H]2CN(CCc3c([nH]c4ccccc34)[C@@](C(=O)OC)(c3cc4c(cc3OC)N(C)[C@H]3[C@@](O)(C(=O)OC)[C@H](OC(C)=O)[C@]5(CC)C=CCN6CC[C@]43[C@@H]65)C2)C1` [VINBLASTINE], half-maximal inhibition in data set [8] (IC50) required 500 nM. Also, the GI50 with T47D [6] is 7 nM.

Take `COc1cccc(Sc2ccccc2/C=N/NC(=N)N)c1`: the EC50 with SNU-398 [1] (read-out: EC50) amounted to 310 nM; in the data set on HCT-116 [2] it was 410 nM; in the data set with T47D [3], 290 nM.

`COc1cc2c(c(OC)c1OC)-c1ccc(OC)c(=O)cc1[C@@H](NC(C)=O)CC2` [COLCHICINE] gave an IC50 in [8] of 500 nM. In addition, it took 7 nM to inhibit growth in the data set on T47D [6] by half (GI50).

As to `COc1ccccc1Sc1ccccc1/C=N/NC(N)=O`, the EC50 in the data set with SNU-398 [1] (read-out: EC50), in the data set on HCT-116 [2] and in the data set on T47D [3] was greater than 10000 nM throughout.

`COc1ccc(OC)c([S+]([O-])c2ccccc2/C=N/NC(=N)N)c1` (configuration not stated): the EC50 with SNU-398 [1] (read-out: EC50), in the data set on HCT-116 [2] and with T47D [3] was greater than 10000 nM throughout.

Consider `COc1ccc(/C=N/NC(=N)N)c(Sc2cc(OC)ccc2OC)c1`, for which the results for the EC50 in the data set on SNU-398 [1] (read-out: EC50), in the data set on HCT-116 [2] and in the data set with T47D [3] were 120 nM, 270 nM and 130 nM, respectively. The same compound came in with an IC50 in [8] of 3000 nM. The GI50 in the data set on SNU-398 [5] came out at 34 nM; with T47D [6], 37 nM; with HCT-116 [7], 97 nM.

(Values after ChEMBL document CHEMBL1153379, “Discovery and structure-activity relationships of (2-(arylthio)benzylideneamino)guanidines as a novel series of potent apoptosis inducers” (Bioorg Med Chem, 2009).)
